# The list is not random: actives were taken first. Their share in the collection is about 1.4%.
# CHT allo act – allosteric activators of human choline transporter CHT; Q9GZV3; B-score at 10 µM; 0.49% of 310,000 active; CHT-expressing cells, membrane potential dye, choline EC20; stronger effect = higher value; LV-AA mutant CHT in HEK293 cells; AID 488977;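 active means initial fluorescence not abnormally high and integrated response B-score, plate-corrected, over 3 SD above library mean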
# TNAP inh noacc – TNAP (human) inhibition, acceptor-free conditions; P05186; purified TNAP, CDP-star luminescence, 30 min; inhibition, % at 20 µM; 0.26% of 200,000 active;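 active means tissue-nonspecific alkaline phosphatase inhibition above about 50% at 20 µM in the single-dose screen, limit read from the data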;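 further: 0% = DMSO negative control and 100% = EDTA positive control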
# Target sequence (P05186 whole entry, looked up): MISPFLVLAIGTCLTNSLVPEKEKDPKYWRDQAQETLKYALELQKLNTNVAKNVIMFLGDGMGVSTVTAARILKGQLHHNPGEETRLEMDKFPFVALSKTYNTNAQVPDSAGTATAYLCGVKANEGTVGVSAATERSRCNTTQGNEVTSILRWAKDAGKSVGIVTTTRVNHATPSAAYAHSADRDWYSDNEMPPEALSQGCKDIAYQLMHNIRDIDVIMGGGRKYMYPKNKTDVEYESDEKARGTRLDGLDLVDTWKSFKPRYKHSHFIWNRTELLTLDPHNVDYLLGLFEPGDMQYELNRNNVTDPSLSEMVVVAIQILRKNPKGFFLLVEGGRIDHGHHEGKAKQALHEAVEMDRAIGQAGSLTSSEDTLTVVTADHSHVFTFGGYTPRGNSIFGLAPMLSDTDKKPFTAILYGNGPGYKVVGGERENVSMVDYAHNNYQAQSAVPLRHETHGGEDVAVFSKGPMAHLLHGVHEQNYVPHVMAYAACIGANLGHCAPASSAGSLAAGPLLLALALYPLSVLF
# ABCB6 inh 2 – inhibitors of human ABC transporter ABCB6; Q9NP58; K562-ABCB6 porphyrin accumulation, flow cytometry, 1 h; stronger effect = lower value; fluorescence ratio to DMSO, % at 10 µM; 0.19% of 360,000 active; AID 602162;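 active means fluorescence ratio to DMSO below 75%, the collection mean minus 3 SD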;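 further: signal is porphyrin accumulated inside mitochondria; 100% equals median channel fluorescence of DMSO control wells; lower ratio means ABCB6 inhibition with less porphyrin fluorescence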
# TNAP act hiacc – activators of human TNAP at high phosphate acceptor concentration. P05186. purified TNAP, CDP-star luminescence, 1 M DEA, 30 min; stronger effect = higher value; 0 = EDTA background, 1 = DMSO-only activity. activation factor at 20 µM. 200,000 tested, under 10 active. AID 1136;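 active means activation factor at least 2 at 20 µM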
#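 Control set: EDTA negative control, DMSO positive control / Assay system: human TNAP / Quantity: TNAP 1/800 final / Evaluation: TNAP activation factor scaled between EDTA and DMSO control wells / Measured by: luminescent substrate turnover signal / Compound dosing: one dose, 20 µM / Times: 30 min enzyme reaction at room temperature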
# CHT inh – inhibits the human high affinity choline transporter; Q9GZV3; B-score at 10 µM; CHT-expressing cells, membrane potential dye, choline response; stronger effect = lower value; 0.86% of 310,000 active;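 active means B-score over 3 SD under the library average, and starting fluorescence ratio not unusually high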;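 further: choline stimulus applied at its EC90 after an EC20 pre-addition; B-score computed on integrated fluorescence ratio after choline addition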
# TNAP inh hi DEA – blocks human TNAP under high phosphate acceptor concentration; purified TNAP, CDP-star luminescence, 1 M DEA; inhibition, % at 20 µM; 0.03% of 200,000 active; AID 1135;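 active means over 50% inhibition of tissue-nonspecific alkaline phosphatase at 20 µM in the single-dose screen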;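 further: plate controls were DMSO wells for no effect and EDTA-quenched wells as full inhibition for full effect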
# CHT inh conf – human CHT inhibition, confirmatory screen; 70% of 2,400 active; CHT activity remaining % of control (stronger effect = lower value), % at 10 µM; CHT-expressing cells, choline membrane potential dye; LV-to-AA substituted CHT, HEK293 cells; shares compounds with CHT inh;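 active means choline transporter activity left, mean of duplicates at 10 µM, below buffer-only control mean minus 3 SD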;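 further: depolarization triggered by choline at its EC90 following an EC20 pre-addition; 0% = hemicholinium-3 full block and 100% = buffer-only control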
# HEK293 CHT ctr – activity in parental HEK293 cells lacking CHT; membrane potential dye, choline response; active = decrease or increase beyond buffer ±3SD; shares compounds with CHT inh; 4% of 2,400 active; membrane potential ratio readout (active if shifted either direction beyond buffer ±3SD; no single direction) at 10 µM;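 further: parental cells lack the transporter so any hit is non-specific; ratio is peak minus trough fluorescence over baseline after EC90 choline challenge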
# Active calls of the source: *; i = inactive; . = no result shown.
SMILES,CHT allo act,TNAP inh noacc,ABCB6 inh 2,TNAP act hiacc,CHT inh,TNAP inh hi DEA,CHT inh conf,HEK293 CHT ctr
NC(=O)CC(NC(=O)c1ccccc1)c1ccc(N2CCc3ccccc3C2)c([N+](=O)[O-])c1 (configuration not stated),i,.,97.0,.,-9.49*,.,17.9%*,i
Cc1nc(N2CCCCC2C)c2c(C)c(C(=O)Nc3ccccc3C(F)(F)F)sc2n1 (configuration not stated),i,10.3,96.0,1,-7.49*,-2.8,i,i
CC(C)Cc1csc(NC(=O)c2ccc(Br)cc2)c1C(=O)O,i,.,94.0,.,-10.2*,.,60.9%*,i
O=C(Nc1c[nH]c(=O)[nH]c1=O)c1ccccc1Cl,i,.,102.0,.,i,.,.,.
CC(C)c1ccc(CN2CCC2(C)C(=O)Nc2cnc3ccccc3c2)cc1 (configuration not stated),.,.,98.0,.,.,.,.,.
Cc1ccc(C)c(Cn2nnc3c(=O)[nH]c(C4CCN(C(=O)c5cccs5)CC4)nc32)c1,i,2.4,83.0,1.1,i,-8.6,.,.
COc1cc(NC(=O)c2sc3ncn(CC(=O)N4CCCCC4)c(=O)c3c2C)cc(OC)c1OC,i,.,105.0,.,i,.,.,.
COc1cc(OC)cc(OCC(O)Cn2ccnc2)c1 (configuration not stated),i,10.8,100.0,1.1,i,-9.0,.,.
CCOCCCNS(=O)(=O)c1ccc(NC(=O)c2ccc([N+](=O)[O-])cc2Cl)cc1,i,-8.1,98.0,1.1,-10.3*,-5.3,-5.7%*,i
COc1ccc(Cl)c2sc(N(CCN(C)C)C(=O)C3=COCCO3)nc12,.,.,98.0,.,.,.,.,.
CS(=O)(=O)Nc1cccc(NC(=O)C2Cc3c(-c4ccco4)ccnc3O2)c1 (configuration not stated),.,.,98.0,.,.,.,.,.
O=C(O)CSc1cc(C(=O)c2cc(F)ccc2O)cn2c(=O)c3c(-c4ccccc4)csc3nc12,i,.,107.0,.,-6.99*,.,26.1%*,i
CCOc1cc(/C=C2\N=C(SC)SC2=O)cc([N+](=O)[O-])c1OC(C)=O,i,4.2,95.0,0.9,-5.2*,9.2,65.4%*,i
CN(CC(=O)Nc1cccc(F)c1)C(=O)CCCN1C(=O)c2cccc3cccc(c23)C1=O,i,.,93.0,.,i,.,.,.
CCOc1ccccc1C(=O)NC(C(=O)OCC(=O)Nc1nnc(-c2ccccc2)o1)C(C)C (configuration not stated),i,1.0,94.0,1,-5.68*,0.5,i,i
CCCCC(=O)N(Cc1ccc(F)cc1)C1CCS(=O)(=O)C1 (configuration not stated),i,.,96.0,.,i,.,.,.
O=C1C(=O)N(CCc2c[nH]c3ccccc23)C(c2cccnc2)/C1=C(/O)c1ccccc1 (configuration not stated),i,-5.8,.,1,-6.29*,0.0,i,i
Oc1c(Cl)cc(Cl)cc1C=Nc1ccc(Br)cc1,i,15.7,99.0,1,-6.54*,-0.8,51.1%*,i
CC(C)(C)NS(=O)(=O)c1cc(C(=O)Nc2sccc2C#N)ccc1Cl,i,-5.3,95.0,1,-5.3*,-2.2,i,i
CCOC(=O)C1CCN(c2c(Nc3ccc(C)c(C)c3)c(=O)c2=O)CC1,i,.,99.0,.,i,.,.,.
CCN1CCN(c2nc3ccccc3nc2C(C#N)C(=O)OC2CCCCC2)CC1 (configuration not stated),.,-2.9,100.0,1,.,3.2,.,.
Cc1ccccc1NC(=O)c1ccc(F)c(S(=O)(=O)NCC2CCCO2)c1 (configuration not stated),i,.,101.0,.,-7.68*,.,20.8%*,i
CC(=O)Nc1ccc(CN(C)c2c(C)nc3ccc(C(=O)N4CCN(C(C)=O)CC4)cn23)cc1,.,.,98.0,.,.,.,.,.
Cn1cc(S(=O)(=O)N2CCN(c3ccccc3)CC2)c(=O)n(C)c1=O,i,-2.4,98.0,1,i,-2.8,.,.
Cc1csc(NC(=O)CSc2nnc(C)n2Cc2ccco2)n1,i,-13.3,86.0,1.1,i,-5.3,.,.
SMILES,CHT allo act,TNAP inh noacc,ABCB6 inh 2,TNAP act hiacc,CHT inh,TNAP inh hi DEA,CHT inh conf,HEK293 CHT ctr
CN(C(=O)c1ccc(S(=O)(=O)N2CCCC2)cc1)C1CCCCC1,i,-7.4,92.0,1,i,1.4,.,.
CCC(C(=O)NCCCN1CC(C)CC(C)C1)n1nc(C)c2sc3ccccc3c2c1=O (configuration not stated),i,.,96.0,.,-8.8*,.,16.5%*,i
COC(=O)c1cccc(NC(=O)c2ccc(S(=O)(=O)N3CCN(C)CC3)cc2)c1,i,-10.0,96.0,1,-5.06*,-4.9,32.6%*,i
COc1ccc(-c2n(Cc3ccccc3)c3ccccc3[n+]2Cc2ccccc2)cc1,i,-3.6,99.0,1.1,i,-7.5,.,.
CCOC(=O)C1CCN(Cc2c(O)c3ccccc3oc2=O)CC1,i,-12.0,94.0,1,-5.9*,-3.0,65.1%*,i
Cc1ccc(N2C(=O)CS/C2=N\C(=S)Nc2ccccc2)cc1,i,.,103.0,.,i,.,.,.
CC(=O)N1CCN(c2ccc(NC(=O)c3ccc4c(c3)OCCO4)cc2)CC1,i,-6.9,97.0,1.1,i,-6.8,.,.
S=C(NCC1CCCO1)Nc1cc(Cl)c(Cl)cc1Cl (configuration not stated),i,-3.9,98.0,1,-9.87*,-1.1,40.8%*,i
O=C(c1cccs1)N1CCCC(c2nc3c(nnn3Cc3cccc(Cl)c3)c(=O)[nH]2)C1 (configuration not stated),i,.,95.0,.,i,.,.,.
O=C(O)C1CCN(c2nc(-c3ccccc3)nc3c2oc2ccccc23)CC1,i,-14.3,100.0,1.1,-5.98*,-7.8,63.2%*,i
O=C(Nc1ccccc1Cl)c1ccc(S(=O)(=O)NCC2CCCO2)cc1 (configuration not stated),i,.,95.0,.,-6.42*,.,30.9%*,i
CCCNc1nc2c(c(=O)n(C)c(=O)n2C)n1CCC(C)C,i,-9.8,101.0,1,-6.87*,-3.8,45.9%*,i
CCOC(=O)/C(C#N)=C/c1c(N2CCN(c3ccc(OC)cc3)CC2)nc2c(C)cccn2c1=O,i,.,96.0,.,i,.,.,.
Cc1csc(NC(=O)c2cncc(Br)c2)n1,i,-7.8,95.0,1,i,-3.0,.,.
CC1(C)CC(NC(=O)COc2ccc3ccc(=O)oc3c2)CC(C)(C)N1,i,.,88.0,.,i,.,.,.

# High-throughput results from PubChem.
